Measured values taken from ChEMBL document CHEMBL1142860, “Potent antitubulin tumor cell cytotoxins based on 3-aroyl indazoles” (J Med Chem, 2007).

Tests used:
[1] = test system: H69AR; assay: Antiproliferative activity against drug resistant H69AR cell line expressing MRP1 by Alamar Blue assay; type: functional, cell-based; conditions: Homo sapiens
Summary of the method: (§1)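 Cells in exponential growth seeded at 4000–6000 per well, held 24 h at 37 °C, 5% CO2 before compound; T0 population read by AlamarBlue at time of addition. Compounds in DMSO diluted into complete medium; 72 h exposure at 37 °C, 5% CO2. Viable cells quantified with AlamarBlue; IC50 as 50% growth inhibition; triplicate.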

[2] = Antiproliferative activity against drug sensitive Messa cell line by Alamar Blue assay; type: functional, cell-based; conditions: Homo sapiens, MES-SA; summary of the method: as §1
[3] = test system: NCI-H69; assay: Antiproliferative activity against drug sensitive NCI-H69 cell line by Alamar Blue assay; type: functional, cell-based; conditions: Homo sapiens; summary of the method: as §1
[4] = test system: HCT-15; assay: Antiproliferative activity against drug resistant HCT15 cell line expressing MDR1 by Alamar Blue assay; type: functional, cell-based; conditions: Homo sapiens; summary of the method: as §1
[5] = test system: ACHN; assay: Antiproliferative activity against drug resistant ACHN cell line expressing MDR1 by Alamar Blue assay; type: functional, cell-based; conditions: Homo sapiens; summary of the method: as §1
[6] = Antiproliferative activity against drug resistant Messa/DX5 cell line expressing MDR1 by Alamar Blue assay; type: functional, cell-based; conditions: Homo sapiens, MES-SA/Dx5; summary of the method: as §1
[7] = test system: NCI-H460; assay: Inhibition of proliferation of human H460 cells; type: functional, cell-based; summary of the method: as §1
[8] = test system: HeLa; assay: Cytotoxicity against human HeLa cells; type: cell-based; summary of the method: as §1
[9] = test system: HT-29; assay: Cytotoxicity against human HT29 cells; type: cell-based
Summary of the method: (§2)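 Exponentially growing cells seeded at 4000–6000 per well and incubated 24 h (37 °C, 5% CO₂) before dosing. Cell population at time of drug addition (T₀) measured by AlamarBlue. Compounds dissolved in DMSO, diluted in complete medium, and exposed for 72 h. Viable cells quantified by AlamarBlue. IC₅₀ is 50% growth inhibition. Assays run in triplicate.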

[10] = test system: PC-3; assay: Cytotoxicity against human PC3 cells; type: cell-based; summary of the method: as §2
[11] = target: Tubulin; assay: Displacement of [3H]colchicine from tubulin in MCF7 cells; type: cell-based, Homo sapiens
Summary of the method: (§3)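 Purified tubulin (bovine brain, HeLa or MCF-7 source) preincubated with compound 10 min at 37 °C, then [3H]colchicine added and incubated a further 30 min at 37 °C. Samples spotted on DE81 filters, washed three times to remove unbound label; bound [3H]colchicine counted by scintillation.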

[12] = target: Tubulin; assay: Displacement of [3H]colchicine from tubulin in HeLa cells; type: cell-based, Homo sapiens; summary of the method: as §3
[13] = species: Bos taurus; assay: (§4) Displacement of [3H]colchicine from tubulin in bovine brain at 500 nM; summary of the method: as §3
[14] = as §4; parameters: species or system Bos taurus; summary of the method: as §3
[15] = Inhibition of bovine tubulin polymerization; parameters: species or system Bos taurus
Summary of the method: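 Purified bovine tubulin incubated with compound in buffer with 10% glycerol using a commercial kit; microtubule formation followed as rise in fluorescence intensity of the reaction mixture; IC50 from concentration-dependent inhibition.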

SMILES | IC50 [1] [nM] | IC50 [2] [nM] | IC50 [3] [nM] | IC50 [4] [nM] | IC50 [5] [nM] | IC50 [6] [nM] | IC50 [7] [nM] | further results
CC(=O)O[C@H]1C(=O)[C@@]2(C)[C@H]([C@H](OC(=O)c3ccccc3)[C@]3(O)C[C@H](OC(=O)[C@H](O)[C@@H](NC(=O)c4ccccc4)c4ccccc4)C(C)=C1C3(C)C)[C@]1(OC(C)=O)CO[C@@H]1C[C@@H]2O [PACLITAXEL] | 2.5 | 1.6 | 1.9 | 79.4 | 25 | > 1000 |  | 
COc1cc(C(=O)c2n[nH]c3c(C#CCCO)c(OC)ccc23)cc(OC)c1OC |  |  |  |  |  |  | 14 | 
COc1ccc(/C=C\c2cc(OC)c(OC)c(OC)c2)cc1O [COMBRETASTATIN A4] | 2.5 | 1.6 | 1.7 | 2.5 | 1.6 | 1.4 | 10 | IC50 [8]: 2.7 nM; IC50 [9]: > 1000 nM; IC50 [10]: 3.2 nM
COc1cc(C(=O)c2n[nH]c3c(C#CCCCO)c(OC)ccc23)cc(OC)c1OC |  |  |  |  |  |  | 8 | 
COc1cc(C(=O)c2n[nH]c3c(C#C[C@H](C)O)c(OC)ccc23)cc(OC)c1OC |  |  |  |  |  |  | 14 | 
COc1cc(C(=O)c2n[nH]c3c(C#CCO)c(OC)ccc23)cc(OC)c1OC | 2.6 | 1.7 | 1.6 | 1.9 | 1.6 | 1.8 | 8 | IC50 [11]: 240 nM; IC50 [12]: 46 nM; Activity [13]: 70%; IC50 [14]: 500 nM; IC50 [8]: 0.8 nM; IC50 [9]: 1 nM; IC50 [10]: 1 nM; IC50 [15]: 6000 nM
C#Cc1c(OC)ccc2c(C(=O)c3cc(OC)c(OC)c(OC)c3)n[nH]c12 | 2.2 | 1.9 | 2.5 |  | 1.6 | 3.9 | 3 | IC50 [8]: 2.3 nM; IC50 [9]: 1.7 nM; IC50 [10]: 3 nM
COc1cc(C(=O)c2n[nH]c3c(C#C[C@@H](C)O)c(OC)ccc23)cc(OC)c1OC |  |  |  |  |  |  | 29 | 
CC[C@]1(O)C[C@@H]2CN(CCc3c([nH]c4ccccc34)[C@@](C(=O)OC)(c3cc4c(cc3OC)N(C)[C@H]3[C@@](O)(C(=O)OC)[C@H](OC(C)=O)[C@]5(CC)C=CCN6CC[C@]43[C@@H]65)C2)C1 [VINBLASTINE] | 1.6 | 1.6 | 1.6 | 79.4 | 25 | 8.9 |  | 
COc1cccc2c1C(=O)c1c(O)c3c(c(O)c1C2=O)C[C@@](O)(C(C)=O)C[C@@H]3O[C@H]1C[C@H](N)[C@H](O)[C@H](C)O1 [DAUNORUBICIN] | > 1000 | 20 | 100 | > 400 | 63 | > 400 |  | 
COc1cc(C(=O)c2n[nH]c3c(/C=C\CO)c(OC)ccc23)cc(OC)c1OC |  |  |  |  |  |  | 13 | 
COc1cc(C(=O)c2n[nH]c3c(CCCO)c(OC)ccc23)cc(OC)c1OC |  |  |  |  |  |  | 283 | 
CC#Cc1c(OC)ccc2c(C(=O)c3cc(OC)c(OC)c(OC)c3)c[nH]c12 |  |  |  |  |  |  | > 1000 | 
COc1cc(C(=O)c2n[nH]c3c(C#CCN)c(OC)ccc23)cc(OC)c1OC |  |  |  |  |  |  | 247 | 
COc1ccc2c(C(=O)c3cc(OC)c(OC)c(OC)c3)c[nH]c2c1 |  |  |  |  |  |  | 16 | 
COc1cc(C(=O)c2n[nH]c3c(C#CC(C)(C)O)c(OC)ccc23)cc(OC)c1OC |  |  |  |  |  |  | 195 | 
COc1cc2c(c(OC)c1OC)-c1ccc(OC)c(=O)cc1[C@@H](NC(C)=O)CC2 [COLCHICINE] |  | 6.3 |  | 100 | 39.8 | 63 |  | 
CC#Cc1c(OC)ccc2c(C(=O)c3cc(OC)c(OC)c(OC)c3)n[nH]c12 | 2.5 | 1.6 | 1.6 | 1.9 | 1.6 | 1.9 | 1 | IC50 [8]: 0.9 nM; IC50 [9]: 3 nM; IC50 [10]: 1.1 nM
